Reference: ChEMBL document CHEMBL4184147, “Polyphenolic Phytochemicals in Cancer Prevention and Therapy: Bioavailability versus Bioefficacy” (J Med Chem, 2017)

Legend:
[1] = system: BXPC-3; assay: Cytotoxicity against human BxPC3 cells assessed as decrease in cell viability after 48 hrs by MTT assay; format: functional, cell-based; details: BXPC-3, 48 h
[2] = system: MDA-MB-231; assay: Cytotoxicity against human MDA-MB-231 cells assessed as decrease in cell viability after 48 hrs by trypan blue exclusion and LDH release; details: MDA-MB-231, 48 h
[3] = system: T47D; assay: Cytotoxicity against human T47D cells assessed as cell viability at 34 uM after 48 hrs by MTT assay; format: functional; details: read-out: Activity
[4] = system: U-87 MG; assay: Cytotoxicity against human U87 cells assessed as cell viability at 34 uM after 48 hrs by MTT assay; format: functional, U-87MG ATCC; details: read-out: Activity
[5] = system: HT-29; assay: Cytotoxicity against human HT-29 cells assessed as cell viability at 34 uM after 48 hrs by MTT assay; format: functional; details: HT-29, 48 h, read-out: Activity
[6] = Tmax in mouse at 100 mg/kg, po by HPLC method; format: ADME, organism-based; details: in vivo
Procedure, shortened: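 Given orally in a self-microemulsifying delivery system (60% surfactant, emulsifier OP:Cremophor EL 1:1; 30% PEG 400 cosurfactant; 10% ethyl oleate oil), total volume no more than 100 μL. Plasma levels measured by previously described methods.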

[7] = system: U-87 MG; assay: Cytotoxicity against human U87 cells assessed as decrease in cell viability after 48 hrs by trypan blue exclusion and LDH release
[8] = system: A549; assay: Cytotoxicity against human A549 cells assessed as cell viability at 34 uM after 48 hrs by trypan blue exclusion and LDH release; details: A549, 48 h
[9] = system: NCI-H460; assay: Cytotoxicity against human NCI-H460 cells assessed as decrease in cell viability after 48 hrs by MTT assay; format: functional, cell-based; details: NCI-H460, 48 h
[10] = Cmax in mouse at 10 mg/kg, iv by LC-MS/MS method; format: ADME, organism-based; design: dose 10 mg/kg, route intravenous; details: in vivo
Procedure, shortened: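 Mouse iv dosing used polyphenol dissolved in DMSO:ethanol (2:1), with total injected volume never above 30 μL. Plasma levels were measured by previously described methods.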

[11] = Cytotoxicity against human MML1 cells assessed as decrease in cell viability after 48 hrs by MTT assay; format: functional, cell-based
[12] = system: PANC-1; assay: Cytotoxicity against human PANC1 cells assessed as decrease in cell viability after 48 hrs by MTT assay; format: functional, cell-based; details: PANC-1, 48 h
[13] = system: PANC-1; assay: Cytotoxicity against human PANC1 cells assessed as cell viability at 34 uM after 48 hrs by MTT assay; format: functional; details: PANC-1, 48 h, read-out: Activity
[14] = system: COLO 201; assay: Cytotoxicity against human COLO201 cells assessed as decrease in cell viability after 48 hrs by trypan blue exclusion and LDH release; details: COLO 201, 48 h
[15] = system: T47D; assay: Cytotoxicity against human T47D cells assessed as decrease in cell viability after 48 hrs by trypan blue exclusion and LDH release
[16] = system: NCI-H460; assay: Cytotoxicity against human NCI-H460 cells assessed as cell viability at 34 uM after 48 hrs by trypan blue exclusion and LDH release; details: NCI-H460, 48 h
[17] = system: COLO 201; assay: Cytotoxicity against human COLO201 cells assessed as cell viability at 34 uM after 48 hrs by trypan blue exclusion and LDH release; details: COLO 201, 48 h
[18] = system: A-375; assay: Cytotoxicity against human A375 cells assessed as decrease in cell viability at 20 uM after 48 hrs by SRB method relative to control; format: functional
[19] = system: LN-229; assay: Cytotoxicity against human LN229 cells assessed as cell viability at 34 uM after 48 hrs by MTT assay; format: functional; details: LN-229, 48 h, read-out: Activity
[20] = Cytotoxicity against human MML1 cells assessed as cell viability at 34 uM after 48 hrs by MTT assay; format: functional; details: read-out: Activity
[21] = system: SK-MEL-2; assay: Cytotoxicity against human SK-MEL-2 cells assessed as decrease in cell viability after 48 hrs by MTT assay; format: functional, cell-based; details: SK-MEL-2, 48 h
[22] = system: HT-29; assay: Cytotoxicity against human HT-29 cells assessed as decrease in cell viability at 20 uM after 48 hrs by SRB method relative to control; format: functional
[23] = system: A549; assay: Cytotoxicity against human A549 cells assessed as decrease in cell viability after 48 hrs by trypan blue exclusion and LDH release; details: A549, 48 h
[24] = system: MDA-MB-231; assay: Cytotoxicity against human MDA-MB-231 cells assessed as cell viability at 34 uM after 48 hrs by MTT assay; format: functional; details: MDA-MB-231, 48 h, read-out: Activity
[25] = system: BXPC-3; assay: Cytotoxicity against human BxPC3 cells assessed as cell viability at 34 uM after 48 hrs by MTT assay; format: functional; details: BXPC-3, 48 h, read-out: Activity
[26] = Plasma concentration in mouse at 10 mg/kg, iv at 60 mins by LC-MS/MS method; format: ADME, organism-based
Procedure, shortened: (§1)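 For IV dosing, compound dissolved in DMSO:ethanol (2:1), total volume no more than 30 μL. For oral dosing, compound given in a self-microemulsifying delivery system (60% surfactant, emulsifier OP:Cremophor EL 1:1; 30% PEG 400; 10% ethyl oleate), total volume no more than 100 μL. Plasma levels measured by previously described methods.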

[27] = system: HT-29; assay: Cytotoxicity against human HT-29 cells assessed as decrease in cell viability after 48 hrs by trypan blue exclusion and LDH release; details: HT-29, 48 h
[28] = system: SK-MEL-2; assay: Cytotoxicity against human SK-MEL-2 cells assessed as cell viability at 34 uM after 48 hrs by MTT assay; format: functional; details: SK-MEL-2, 48 h, read-out: Activity
[29] = Plasma concentration in mouse at 100 mg/kg, po at 60 mins by LC-MS/MS method; format: ADME, organism-based; procedure, shortened: as §1
[30] = system: LN-229; assay: Cytotoxicity against human LN229 cells assessed as decrease in cell viability after 48 hrs by trypan blue exclusion and LDH release; details: LN-229, 48 h
[31] = system: A549; assay: Cytotoxicity against human A549 cells assessed as decrease in cell viability at 20 uM after 48 hrs by SRB method relative to control; format: functional
[32] = Tmax in mouse at 10 mg/kg, iv by LC-MS/MS method; format: ADME, organism-based; details: in vivo; procedure, shortened: as §1
[33] = Plasma concentration in mouse at 10 mg/kg, iv at 120 mins by LC-MS/MS method; format: ADME, organism-based; procedure, shortened: as §1
[34] = Cmax in mouse at 100 mg/kg, po by HPLC method; format: ADME, organism-based; design: dose 100 mg/kg, route oral; details: in vivo
Procedure, shortened: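 For oral dosing, polyphenol was dissolved in a self-microemulsifying delivery system: 60% surfactant (emulsifier OP:Cremophor EL 1:1), 30% cosurfactant (PEG 400) and 10% oil (ethyl oleate). Total volume given was never above 100 μL. Plasma levels were quantified by previously described methods.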

[35] = system: MCF7; assay: Cytotoxicity against human MCF7 cells assessed as decrease in cell viability at 20 uM after 48 hrs by SRB method relative to control; format: functional

Compound `COc1cc(/C=C/c2ccc(O)cc2)cc(OC)c1` [PTEROSTILBENE] has an IC50 [1] of 31 µM, an IC50 [2] of 63 µM and a viability at 34 µM [3] of 91%. It also gave a viability at 34 µM [4] of 103%, a viability at 34 µM [5] of 96% and a Tmax [6] of 10 min. For the same compound, the IC50 [7] was 34 µM, the viability at 34 µM [8] was 81% and the IC50 [9] was 17 µM. It also gave a Cmax [10] of 67 µM, an IC50 [11] of 17 µM and an IC50 [12] of 50 µM. The viability at 34 µM [13] was 94%, the IC50 [14] was 29 µM and the IC50 [15] was 35 µM. The viability at 34 µM [16] was 83%, the viability at 34 µM [17] was 95% and the Activity [18] was 30%. For the same compound, the viability at 34 µM [19] was 98%, the viability at 34 µM [20] was 87% and the IC50 [21] was 17 µM. The Activity [22] was 10%, the IC50 [23] was 26 µM and the viability at 34 µM [24] was 90%. It also gave a viability at 34 µM [25] of 97%, a concentration at 1 h [26] of 15 µM and an IC50 [27] of 28 µM. The viability at 34 µM [28] was 85%, the concentration at 1 h [29] was less than 1 µM and the IC50 [30] was 14 µM. The Activity [31] was 40%, the Tmax [32] was 5 min and the concentration at 2 h [33] was less than 1 µM. The Cmax [34] was 25 µM and the Activity [35] was 25%.
